System: not listed separately
Assay: (§1) Clearance in iv dosed rat
Format: ADME, organism-based
Conditions: in vivo

| Structure (SMILES) | clearance |
| --- | --- |
| CNCCNCc1cccc(-n2nc(C(F)(F)F)cc2-c2nnc(-c3ccccc3OC)o2)c1 | 36.7 mL/min/kg |
| CNCCNCc1cccc(-n2nc(C(F)(F)F)cc2C(=O)NCc2cccc3ccccc23)c1 | 38.3 mL/min/kg |
| CNCCNCc1cccc(-n2nc(C(F)(F)F)cc2C(=O)NCc2ccccc2OC)c1 | 20 mL/min/kg |
| CCOc1ccccc1CNC(=O)c1cc(C(F)(F)F)nn1-c1cccc(CNCCNC)c1 | 20 mL/min/kg |

System: Rattus norvegicus
Assay: as §1
Format: ADME, organism-based
Conditions: in vivo

| Structure (SMILES) | CL |
| --- | --- |
| COc1ccccc1CNC(=O)c1cc(C(F)(F)F)nn1-c1cccc(CNC(=O)[C@H](C)N)c1 | 1430 mL/min/kg |

System: not listed separately
Assay: (§2) Half life in iv dosed rat
Format: ADME, organism-based
Conditions: in vivo

| Structure (SMILES) | half-life |
| --- | --- |
| CNCCNCc1cccc(-n2nc(C(F)(F)F)cc2-c2nnc(-c3ccccc3OC)o2)c1 | 1.8 h |
| CNCCNCc1cccc(-n2nc(C(F)(F)F)cc2C(=O)NCc2cccc3ccccc23)c1 | 1.4 h |
| CNCCNCc1cccc(-n2nc(C(F)(F)F)cc2C(=O)NCc2ccccc2OC)c1 | 2.1 h |
| CCOc1ccccc1CNC(=O)c1cc(C(F)(F)F)nn1-c1cccc(CNCCNC)c1 | 0.5 h |

System: Rattus norvegicus
Assay: as §2
Format: ADME, organism-based
Conditions: in vivo

| Structure (SMILES) | t1/2 |
| --- | --- |
| COc1ccccc1CNC(=O)c1cc(C(F)(F)F)nn1-c1cccc(CNC(=O)[C@H](C)N)c1 | 4.2 min |

System: not listed separately
Assay: (§3) Volume of distribution at steady state in iv dosed rat
Format: ADME, organism-based
Conditions: in vivo, read-out: Vdss

| Structure (SMILES) | Vd |
| --- | --- |
| CNCCNCc1cccc(-n2nc(C(F)(F)F)cc2-c2nnc(-c3ccccc3OC)o2)c1 | 0.6 L/kg |
| CNCCNCc1cccc(-n2nc(C(F)(F)F)cc2C(=O)NCc2cccc3ccccc23)c1 | 0.2 L/kg |
| CNCCNCc1cccc(-n2nc(C(F)(F)F)cc2C(=O)NCc2ccccc2OC)c1 | 1.4 L/kg |
| CCOc1ccccc1CNC(=O)c1cc(C(F)(F)F)nn1-c1cccc(CNCCNC)c1 | 0.1 L/kg |

System: Rattus norvegicus
Assay: as §3
Format: ADME, organism-based
Conditions: in vivo

| Structure (SMILES) | Vdss |
| --- | --- |
| COc1ccccc1CNC(=O)c1cc(C(F)(F)F)nn1-c1cccc(CNC(=O)[C@H](C)N)c1 | 33.6 L/kg |

Biological target: Protein arginine N-methyltransferase 1 (Homo sapiens, UniProt Q99873)
Assay: Inhibition of N-terminal GST-tagged human recombinant PRMT1 expressed in Escherichia coli by microbeta counting
Conditions: not given
Summary of the method: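 GST-tagged human PRMT1 made in E. coli, with recombinant histone H4 as substrate, in Tris-HCl pH 9. Enzyme pre-incubated with compound for 10 min at RT. [3H]SAM (20% labelled, 0.033 mCi/ml) and H4 were added, then 15 min at 30 °C. Stopped with SAH and spotted onto P30 filtermat. Washed with 10% TCA and 95% ethanol, then scintillation-counted.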

Chain of Protein arginine N-methyltransferase 1 (Q99873 whole entry): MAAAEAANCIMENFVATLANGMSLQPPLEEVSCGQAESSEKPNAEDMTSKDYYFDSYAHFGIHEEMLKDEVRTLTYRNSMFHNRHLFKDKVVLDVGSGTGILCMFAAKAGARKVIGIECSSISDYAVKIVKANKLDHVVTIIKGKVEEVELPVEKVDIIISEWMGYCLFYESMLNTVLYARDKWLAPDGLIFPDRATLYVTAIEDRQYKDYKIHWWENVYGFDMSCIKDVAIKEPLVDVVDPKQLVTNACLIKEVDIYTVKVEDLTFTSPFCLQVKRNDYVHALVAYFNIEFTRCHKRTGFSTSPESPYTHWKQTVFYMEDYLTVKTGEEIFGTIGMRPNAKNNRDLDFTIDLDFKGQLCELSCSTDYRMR

| Structure (SMILES) | IC50 |
| --- | --- |
| CNCCNCc1cccc(-n2nc(C(F)(F)F)cc2C(=O)NCc2ccccc2OC)c1 | > 100 µM |

System: not listed separately
Assay: Bioavailability in rat
Format: ADME, organism-based
Conditions: in vivo

| Structure (SMILES) | bioavailability |
| --- | --- |
| CNCCNCc1cccc(-n2nc(C(F)(F)F)cc2-c2nnc(-c3ccccc3OC)o2)c1 | 3% |
| CNCCNCc1cccc(-n2nc(C(F)(F)F)cc2C(=O)NCc2cccc3ccccc23)c1 | 3% |
| CNCCNCc1cccc(-n2nc(C(F)(F)F)cc2C(=O)NCc2ccccc2OC)c1 | 4% |
| CCOc1ccccc1CNC(=O)c1cc(C(F)(F)F)nn1-c1cccc(CNCCNC)c1 | 2% |

Biological target: T1, Histone-lysine N-methyltransferase SETD7 (Homo sapiens, UniProt Q8WTS6)
T1 sequence (Q8WTS6 whole entry): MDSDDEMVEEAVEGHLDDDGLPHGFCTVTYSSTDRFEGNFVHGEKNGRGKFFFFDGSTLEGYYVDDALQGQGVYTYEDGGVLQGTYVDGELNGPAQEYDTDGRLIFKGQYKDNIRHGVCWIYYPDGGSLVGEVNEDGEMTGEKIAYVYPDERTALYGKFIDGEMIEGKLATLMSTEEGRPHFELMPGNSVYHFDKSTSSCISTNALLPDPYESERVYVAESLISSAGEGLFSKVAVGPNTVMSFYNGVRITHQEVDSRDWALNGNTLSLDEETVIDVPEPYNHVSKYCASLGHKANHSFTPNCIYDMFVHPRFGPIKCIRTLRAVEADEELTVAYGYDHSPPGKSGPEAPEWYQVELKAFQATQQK
Assay: Inhibition of N-terminal His-tagged human recombinant SET7/9 expressed in Escherichia coli by microbeta counting
Conditions: not given
Summary of the method: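 His-tagged human SET9 made in E. coli, with histone H3 substrate, in Tris-HCl pH 9. Compound and enzyme pre-incubated for 10 min at RT. [3H]SAM (20% labelled, 0.011 mCi/ml) and H3 were added, then 45 min at 37 °C. Reaction stopped and transferred to a flashplate. Washed twice with 10% TCA, dried and counted.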

| Structure (SMILES) | IC50 |
| --- | --- |
| CNCCNCc1cccc(-n2nc(C(F)(F)F)cc2C(=O)NCc2ccccc2OC)c1 | > 100 µM |

Biological target: T2, Histone-arginine methyltransferase CARM1 (Mus musculus, UniProt Q9WVG6)
T2 sequence (Q9WVG6 whole entry): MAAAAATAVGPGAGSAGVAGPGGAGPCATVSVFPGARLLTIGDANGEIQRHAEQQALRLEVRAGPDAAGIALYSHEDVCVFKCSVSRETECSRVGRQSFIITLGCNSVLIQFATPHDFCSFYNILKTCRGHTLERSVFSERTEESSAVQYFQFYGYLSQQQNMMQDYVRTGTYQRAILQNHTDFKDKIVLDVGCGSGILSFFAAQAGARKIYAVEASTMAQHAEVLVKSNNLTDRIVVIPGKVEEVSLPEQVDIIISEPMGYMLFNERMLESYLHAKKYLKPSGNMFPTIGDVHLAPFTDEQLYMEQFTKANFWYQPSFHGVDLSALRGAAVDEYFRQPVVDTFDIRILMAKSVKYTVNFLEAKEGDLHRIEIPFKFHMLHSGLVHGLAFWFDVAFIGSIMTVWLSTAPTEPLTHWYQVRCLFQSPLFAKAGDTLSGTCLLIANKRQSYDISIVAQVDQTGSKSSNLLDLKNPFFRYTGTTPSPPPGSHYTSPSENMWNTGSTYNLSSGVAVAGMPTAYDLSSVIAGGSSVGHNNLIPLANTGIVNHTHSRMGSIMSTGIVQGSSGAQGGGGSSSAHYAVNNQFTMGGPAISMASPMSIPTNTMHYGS
Assay: Inhibition of N-terminal His-tagged mouse recombinant CARM1 expressed in Sf9 cells by microbeta counting
Conditions: not given
Summary of the method: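 Recombinant CARM1 with histone H3 substrate, in Tris-HCl pH 9. Enzyme pre-incubated with compound for 10 min at RT. [3H]SAM (20% labelled, 0.033 mCi/ml) and H3 were added, then 15 min at 30 °C. Quenched with SAH and spotted on P30 filtermat. Washed twice with 10% TCA and once with 95% ethanol, then wax scintillant counting. Values are means of at least two experiments.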

| Structure (SMILES) | IC50 |
| --- | --- |
| COc1ccccc1CNC(=O)c1cc(C(F)(F)F)nn1-c1cccc(-c2noc([C@H](C)N)n2)c1 | > 20 µM |
| CNCCNC(C)c1cccc(-n2nc(C(F)(F)F)cc2C(=O)NCc2ccccc2OC)c1 (stereo unspecified) | 21 µM |
| COc1ccccc1CNC(=O)c1cc(C(F)(F)F)nn1-c1cccc(CNCCN(C)C)c1 | 7.9 µM |
| COc1ccccc1CNC(=O)c1cc(C(F)(F)F)nn1-c1cccc(CNCCN)c1 | 1 µM |
| CNCCNCc1cc(-n2nc(C(F)(F)F)cc2C(=O)NCc2ccccc2OC)cc(C(F)(F)F)c1 | > 20 µM |
| CNCCNCc1ccc2c(c1)n1nc(C(F)(F)F)cc1c(=O)n2Cc1ccccc1OC | > 10 µM |
| CCNCCNCc1cccc(-n2nc(C(F)(F)F)cc2C(=O)NCc2ccccc2OC)c1 | 7.7 µM |
| COc1ccccc1CNC(=O)c1cc(C(F)(F)F)nn1-c1cccc(CNC2CCNC2)c1 (stereo unspecified) | > 20 µM |
| CNCCNCc1cccc(-n2nc(C(F)(F)F)cc2C(=O)NCc2cccc3ccccc23)c1 | 0.32 µM |
| CNCCNCc1cccc(-n2nc(C(F)(F)F)cc2C(=O)NCc2c(OC)ccc3ccccc23)c1 | 3.35 µM |
| CNCCNCc1cccc(-n2nc(C(F)(F)F)cc2C(=O)NCc2ccccc2OC)c1 | 0.2 µM |
| CNCCNC(=O)c1cccc(-n2nc(C(F)(F)F)cc2C(=O)NCc2ccccc2OC)c1 | > 20 µM |
| CNCCNCc1cc(-n2nc(C(F)(F)F)cc2C(=O)NCc2ccccc2OC)ccc1C | 7.94 µM |
| COc1ccccc1CNC(=O)c1cc(C(F)(F)F)nn1-c1cccc(CNC(=S)[C@H](C)N)c1 | 4.5 µM |
| COc1ccccc1CNC(=O)c1cc(C(F)(F)F)nn1-c1cccc(CNC(=O)[C@H](C)O)c1 | > 20 µM |
| COc1ccccc1CNC(=O)c1cc(C(F)(F)F)nn1-c1cccc(-c2n[nH]c([C@H](C)N)n2)c1 | > 20 µM |
| COc1ccccc1CNC(=O)c1cc(C(F)(F)F)nn1-c1cccc(CCNC(=O)[C@H](C)N)c1 | > 20 µM |
| CNCCNCc1cc(-n2nc(C(F)(F)F)cc2C(=O)NCc2ccccc2OC)ccc1F | 5.6 µM |
| CNCCNCc1cccc(-n2nc(C(F)(F)F)cc2C(=O)NCc2ccccc2)c1 | > 10 µM |
| CNCCNCc1cccc(-n2nc(C(F)(F)F)cc2C(=O)NCc2cc(F)ccc2OC)c1 | 0.71 µM |
| CNCCNCc1cccc(-n2nc(C(F)(F)F)cc2C(=O)NCc2ccccc2OC(F)(F)F)c1 | 6.5 µM |
| CNCCNCc1cccc(-n2nc(C(F)(F)F)cc2C(=O)NCc2ccccc2N)c1 | > 10 µM |
| CNCCNCc1cccc(-n2nc(C(F)(F)F)cc2C(=O)NCc2cccc3c2OCCO3)c1 | 0.71 µM |
| CNCCNCc1cccc(-n2nc(C(F)(F)F)cc2C(=O)NCc2nc3ccccc3[nH]2)c1 | 4.3 µM |
| CNCCNCc1cccc(-n2nc(C(F)(F)F)cc2C(=O)NCCc2c[nH]c3ccccc23)c1 | 1.8 µM |
| CNCCNCc1cccc(-n2nc(C(F)(F)F)cc2C(=O)NCc2ccccc2C)c1 | 13.1 µM |
| CCc1ccccc1CNC(=O)c1cc(C(F)(F)F)nn1-c1cccc(CNCCNC)c1 | 1.61 µM |
| CCOc1ccccc1CNC(=O)c1cc(C(F)(F)F)nn1-c1cccc(CNCCNC)c1 | 0.9 µM |
| CNCCNCc1cccc(-n2nc(C(F)(F)F)cc2C(=O)NCC2CCCCC2)c1 | 3.6 µM |
| CNCCNCc1cccc(-n2nc(C(F)(F)F)cc2C(=O)NCc2nc3ccccc3n2C)c1 | 4.7 µM |

— ChEMBL document CHEMBL1154366, “1,2-Diamines as inhibitors of co-activator associated arginine methyltransferase 1 (CARM1)” (Bioorg Med Chem Lett, 2009)
